Numbered stars: 1 amine (or outer) side, 2 acyl side, 3 side chain; on linkers, the order of the positions; unused ones are H or OH. Square brackets hold non-standard residues; d marks the D form. Peptide text beside a SMILES is read from it. X1 = CC[C@H](O)[C@H](N[*:1])C(=O)[*:2]; azaGly = NNC(=O)O Some results are limits rather than exact numbers.

The target of experiment [1] is Mu-type opioid receptor (Cavia porcellus, UniProt P97266). Description: Inhibition of electrically evoked contraction of guinea pig ileum (myenteric plexus:longitudinal muscle preparation) by agonist action at mu 1 opioid receptors. It counts as functional, tissue-based. An outline of the steps: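 Electrically stimulated guinea pig ileum twitch. IC50 for half-maximal inhibition taken from six to eight log dose-response curves, six concentrations each. [Met]enkephalin IC50 measured on the same preparation. Agonist IC50 multiplied by the mean [Met]enkephalin IC50 divided by that assay's [Met]enkephalin IC50.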
Sequence of Mu-type opioid receptor (Cavia porcellus, UniProt P97266) (P97266 whole entry): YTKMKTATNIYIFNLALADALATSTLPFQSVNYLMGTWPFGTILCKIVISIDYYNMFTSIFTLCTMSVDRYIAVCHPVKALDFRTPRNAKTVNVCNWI

Experiment [2] has as its target T1, Delta-type opioid receptor (Rattus norvegicus, UniProt P33533). Description: Inhibition of [3H]DSLET binding to delta 1 opioid receptors in rat brain membranes. It counts as cell membranes.
For experiment [3], the target named is Mu-type opioid receptor (Rattus norvegicus, UniProt P33535). As to the kind of experiment: Inhibition of [3H]DAGO binding to mu 1 opioid receptor in rat brain membranes. It counts as cell membranes. Summed up:
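Rat brain membranes, 0.6–0.7 mg protein, in 50 mM Tris-HCl pH 7.4 with 1 nM [3H]DAGO. Incubated 40 min at 35 °C, then filtered and washed with cold buffer. Bound radioactivity counted by scintillation. Nonspecific binding taken with 10 µM levorphanol, triplicates. Nine unlabeled-ligand concentrations, Hill-plot fit, Ki by Cheng-Prusoff. Three to six independent determinations.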

In experiment [4] the target is Opioid receptors; mu & delta (Homo sapiens, UniProt P41143+P35372). Description: Inhibition of electrically evoked contraction of guinea pig ileum (myenteric plexus;longitudinal muscle)[agonist action at mu 1 opioid receptors) and inhibition of electrically evoked contraction of mouse vas deferens (agonist action at delta 1 opioid receptor). It counts as functional, tissue-based.

Experiment [5] concerns Mus musculus. As to the kind of experiment: Analgesic potency in mice after icv injection and 10 min before exposing to hot plate. In kind it is functional. An outline of the steps:
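Albino mice, 24–28 g, given drug icv by hand (10 µL, modified 30-gauge needle). Jump latency timed on a 55 ± 0.2 °C hot plate 10 min later, experimenter blind. Cut-off 180 s = 100% analgesia. Percent analgesia = (Tt−Tc)/(180 s−Tc). 10 mice per point. AD50 and 95% confidence limits by Litchfield–Wilcoxon.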

The species entered for experiment [6] is Mus musculus. As to the kind of experiment: Inhibitory activity before protection from beta-CNS-induced inactivation in MVD. It counts as functional.
For experiment [7], the target named is T1, Delta-type opioid receptor. Description: Ability to inhibit the binding of [3H]DSLET to Opioid receptor delta 1 in rat brain membranes. It counts as cell membranes.
The species entered for experiment [8] is Mus musculus. Description: Inhibitory activity after protection from beta-CNS-induced inactivation in MVD. It counts as functional.

T1 sequence (P33533 whole entry): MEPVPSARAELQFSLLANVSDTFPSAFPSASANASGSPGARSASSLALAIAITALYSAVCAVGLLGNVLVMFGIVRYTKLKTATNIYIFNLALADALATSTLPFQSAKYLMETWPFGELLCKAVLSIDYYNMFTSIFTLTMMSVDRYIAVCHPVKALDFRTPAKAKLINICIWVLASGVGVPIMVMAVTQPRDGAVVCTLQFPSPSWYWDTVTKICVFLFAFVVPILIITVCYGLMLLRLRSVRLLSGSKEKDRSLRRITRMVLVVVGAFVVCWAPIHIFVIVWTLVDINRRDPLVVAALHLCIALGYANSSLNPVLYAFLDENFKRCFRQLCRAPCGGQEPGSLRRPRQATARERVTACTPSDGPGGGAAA
Sequence of Mu-type opioid receptor (Rattus norvegicus, UniProt P33535) (P33535 whole entry): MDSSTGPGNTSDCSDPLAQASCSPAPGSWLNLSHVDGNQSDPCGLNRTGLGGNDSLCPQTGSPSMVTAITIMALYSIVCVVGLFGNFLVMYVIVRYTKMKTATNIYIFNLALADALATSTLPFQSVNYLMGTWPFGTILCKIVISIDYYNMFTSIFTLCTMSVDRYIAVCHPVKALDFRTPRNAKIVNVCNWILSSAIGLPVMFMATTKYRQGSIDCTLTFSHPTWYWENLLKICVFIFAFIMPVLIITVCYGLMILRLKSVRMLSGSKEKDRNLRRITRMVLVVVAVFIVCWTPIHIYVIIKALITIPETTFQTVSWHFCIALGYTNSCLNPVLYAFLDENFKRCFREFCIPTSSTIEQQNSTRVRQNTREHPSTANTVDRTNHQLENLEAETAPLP

For the compound `CC(C)CC(C)NC(=O)CNC(=O)C(C)(C)NC(=O)[C@@H](N)Cc1ccc(O)cc1` (stereo partly specified), the results for the IC50 in experiment [1] and in experiment [4] were 1850 nM and 4720 nM, respectively. In addition, the Ki in experiment [2] was 6880 nM; in experiment [3], 171 nM.
`CC(C)C[C@H](NC(=O)[C@H](Cc1ccccc1)NC(=O)CNC(=O)[C@H](NC(=O)[C@@H](N)Cc1ccc(O)cc1)[C@H](C)O)C(=O)N[C@@H](CO)C(=O)O`: the 50% inhibitory concentration (IC50) in experiment [1] stood at 99 nM; in experiment [4] it was 0.25 nM. For the same compound, the values for the Ki in experiment [2] and in experiment [3] were 4.18 nM and 41.9 nM, respectively.
Consider `CC(C)C[C@H](NC(=O)[C@H](CC(C)C)NC(=O)[C@H](Cc1ccccc1)NC(=O)CNC(=O)[C@H](NC(=O)[C@@H](N)Cc1ccc(O)cc1)[C@H](C)O)C(=O)O`, for which the half-maximal inhibitory concentration (IC50) in experiment [1] came out at 260 nM; in experiment [4], 0.41 nM. Besides, the figures for the Ki in experiment [2] and in experiment [3] were 2.65 nM and 38 nM, respectively.
For `CC(C)C[C@H](NC(=O)[C@H](Cc1ccccc1)NC(=O)CNC(=O)[C@H](NC(=O)[C@@H](N)Cc1ccc(O)cc1)[C@H](C)O)C(=O)N[C@H](C(=O)O)[C@@H](C)O` [listing 1 of 2 here], in experiment [5], the dose is 50 pmol/mouse.
On to `CC(C)C[C@H](NC(=O)[C@H](CC(C)C)NC(=O)[C@H](Cc1ccccc1)NC(=O)CNC(=O)[C@@H](CO)NC(=O)[C@@H](N)Cc1ccc(O)cc1)C(=O)O`, for which the IC50 in experiment [1] is 257 nM; in experiment [4], 2.45 nM. In addition, the Ki in experiment [2] turned out to be 9.12 nM; in experiment [3], 158 nM. The same compound displayed a dose in experiment [5] of 610 pmol/mouse.
Take `CC(C)CC(C)NC(=O)CNC(=O)[C@@H](C)NC(=O)[C@@H](N)Cc1ccc(O)cc1` (stereo partly specified): the IC50 amounted to 237 nM in experiment [1] and 1050 nM in experiment [4]. Further, the results for the Ki in experiment [2] and in experiment [3] were 480 nM and 17 nM, respectively.
With `CC(C)CCNC(=O)CNC(=O)[C@@H](C)NC(=O)[C@@H](N)Cc1ccc(O)cc1`, the IC50 in experiment [1] is 323 nM; in experiment [4], 3410 nM. In addition, the values for the Ki in experiment [2] and in experiment [3] were 1020 nM and 10 nM, respectively.
`CC(C)C[C@@H](NC(=O)[C@H](Cc1ccccc1)NC(=O)CNC(=O)[C@@H](C)NC(=O)[C@@H](N)Cc1ccc(O)cc1)C(=O)O` [DADLE] had a dose in experiment [5] of 12 pmol/mouse.
With `CC(C)C[C@H](NC(=O)[C@H](Cc1ccccc1)NC(=O)CNC(=O)[C@H](NC(=O)[C@@H](N)Cc1ccc(O)cc1)[C@H](C)O)C(=O)N1C[C@H](O)C[C@H]1C(=O)O`, the concentration for half-maximal inhibition (IC50) in experiment [1] came out at 88 nM; in experiment [4], 1.1 nM. Also, the Ki is 7.6 nM in experiment [2] and 43.8 nM in experiment [3]. In experiment [5], the dose was 252 pmol/mouse.
Regarding `CC(C)CC(C)NC(=O)CNC(=O)[C@@H](CO)NC(=O)[C@@H](N)Cc1ccc(O)cc1` (stereo partly specified), the values for the IC50 in experiment [1] and in experiment [4] were 718 nM and 990 nM, respectively. For the same compound, the Ki in experiment [2] came out at 1370 nM; in experiment [3], 43 nM.
Consider `CC(C)C[C@@H](C(=O)NCCO)N(C)C(=O)CNC(=O)[C@@H](C)NC(=O)[C@@H](N)Cc1ccc(O)cc1`, for which the IC50 in experiment [1] came to 379 nM; in experiment [4], 3180 nM. Besides, the results for the Ki in experiment [2] and in experiment [3] were 3810 nM and 116 nM, respectively.
For the compound `C[C@@H](NC(=O)[C@@H](N)Cc1ccc(O)cc1)C(=O)NCC(=O)N(C)[C@@H](Cc1ccccc1)C(=O)NCCO` [DAMGO], the IC50 is 11.5 nM in experiment [1], 100 nM in experiment [6] (Mus musculus) and 2400 nM in experiment [8] (Mus musculus). In addition, the affinity in experiment [7] corresponds to a Ki of 700 nM. The compound also returned a dose in experiment [5] of 1 pmol/mouse.
In the case of `CC(C)CC(C)NC(=O)CNC(=O)[C@H](C)NC(=O)[C@@H](N)Cc1ccc(O)cc1` (stereo partly specified), the figures for the IC50 in experiment [1] and in experiment [4] were ≥ 50000 nM and “>= 50000 nM”, respectively.
As to `CCN(C(=O)CNC(=O)[C@@H](C)NC(=O)[C@@H](N)Cc1ccc(O)cc1)C(C)CC(C)C` (stereo partly specified), the figures for the IC50 in experiment [1] and in experiment [4] were 216 nM and 1800 nM, respectively. In addition, the inhibition constant Ki in experiment [2] was determined as 3450 nM; in experiment [3], 35.5 nM.
`CC(C)CC(C)NC(=O)CNC(=O)[C@@H](COC(C)(C)C)NC(=O)[C@@H](N)Cc1ccc(O)cc1` (stereo partly specified): the IC50 in experiment [1] came out at 111 nM; in experiment [4], 105 nM. Moreover, the figures for the inhibitory constant (Ki) in experiment [2] and in experiment [3] were 39 nM and 13.7 nM, respectively.
As for `CC(C)C[C@H](NC(=O)[C@H](Cc1ccccc1)NC(=O)CNC(=O)[C@@H](CO)NC(=O)[C@@H](N)Cc1ccc(O)cc1)C(=O)N[C@H](C(=O)O)[C@@H](C)O`, the IC50 in experiment [1] was 406 nM; in experiment [6] (Mus musculus), 0.38 nM; in experiment [8] (Mus musculus), 0.65 nM. Besides, the Ki in experiment [2] came to 4.8 nM. Moreover, the dose in experiment [5] amounted to 130 pmol/mouse.
On to `CC(C)C[C@H](NC(=O)[C@H](Cc1ccccc1)NC(=O)CNC(=O)NNC(=O)[C@@H](N)Cc1ccc(O)cc1)C(=O)N[C@H](C(=O)O)[C@@H](C)O` (H-Y[azaGly]GFLT-OH), for which the IC50 in experiment [1] turned out to be 14000 nM; in experiment [4], 38 nM. Moreover, the Ki in experiment [2] turned out to be 395 nM; in experiment [3], 9790 nM.
Take `CC[C@H](O)[C@H](NC(=O)[C@@H](N)Cc1ccc(O)cc1)C(=O)NCC(=O)N[C@@H](Cc1ccccc1)C(=O)N[C@@H](CC(C)C)C(=O)N[C@H](C(=O)O)[C@@H](C)O` (H-Y[X1]GFLT-OH): the figures for the IC50 in experiment [1] and in experiment [4] were 21.3 nM and 0.05 nM, respectively. The Ki in experiment [2] was determined as 2.2 nM; in experiment [3] it was 16 nM.
In the case of `CC(C)C[C@H](NC(=O)[C@H](Cc1ccccc1)NC(=O)CNC(=O)[C@H](NC(=O)[C@@H](N)Cc1ccc(O)cc1)[C@H](C)O)C(=O)N[C@H](C(=O)O)[C@@H](C)O` [listing 2 of 2 here], the concentration for half-maximal inhibition (IC50) in experiment [1] amounted to 460 nM; in experiment [6] it was 0.13 nM; in experiment [8], 0.22 nM; in experiment [4] it was 0.15 nM. The inhibition constant (Ki) in experiment [3] came out at 25.3 nM.
`CC(C)C[C@@H](C(=O)N[C@H](C(=O)O)[C@@H](C)O)N(C)C(=O)[C@H](Cc1ccccc1)NC(=O)CNC(=O)[C@H](NC(=O)[C@@H](N)Cc1ccc(O)cc1)[C@H](C)O`: the figures for the IC50 in experiment [1] and in experiment [4] were 224 nM and 1.33 nM, respectively. Moreover, the Ki was 30.7 nM in experiment [2] and 157 nM in experiment [3].
For `CSCC[C@@H](NC(=O)[C@@H](N)Cc1ccc(O)cc1)C(=O)NCC(=O)NCCC(C)C`, the values for the IC50 in experiment [1] and in experiment [4] were 154 nM and 733 nM, respectively. Besides, the Ki in experiment [2] was determined as 600 nM; in experiment [3], 15 nM.

As a reminder, the IC50 is the concentration that inhibits the measured activity by half. Low readings indicate inhibition by little substance, high ones a need for much substance. A word on the Ki: it is the dissociation constant of the complex between target and ligand, obtained from inhibition or displacement. A low value points to tighter binding.

Values taken from ChEMBL document CHEMBL1124245, “Investigation of the structural parameters involved in the mu and delta opioid receptor discrimination of linear enkephalin-related peptides” (J Med Chem, 1988).
